Data from ChEMBL document CHEMBL1811920, “Chemical constituents of a marine fungus, Arthrinium sacchari” (J Nat Prod, 2011).

Experiments:
[1] = tested on: HUVEC; assay: Antiangiogenesis activity in HUVEC assessed as inhibition of VEGF-induced cell proliferation after 72 hrs by MTT assay; assay type: functional, cell-based; conditions: Homo sapiens
Outline: (§1)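 Cells were purchased primary endothelial cells, maintained at 37 C in 5% CO2: HUVECs in EGM-2 Bulletkit medium and HUAECs in EGM-2MV Bulletkit medium. For the assay, 3 103 cells/well were seeded in culture medium for 3 h, then switched to 1% FBS EBM-2 for 21 h. VEGF (1 nM) and compounds were added for 72 h. Proliferation was read with WST-8 at 450 nm. Ki8751, a VEGFR2 kinase inhibitor, was the positive control.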

[2] = Antiangiogenesis activity in HUAEC assessed as inhibition of VEGF-induced cell proliferation after 72 hrs by MTT assay; assay type: functional; conditions: Homo sapiens; outline: as §1

| SMILES | IC50 [1] [µM] | IC50 [2] [µM] |
| --- | --- | --- |
| C[C@H]1C/C=C/[C@H]2[C@@H]3O[C@]3(C)[C@@H](C)[C@H]3[C@H](Cc4ccccc4)NC(=O)[C@]32OC(=O)O/C=C/[C@@](C)(O)C1=O [CYTOCHALASIN E] | 0.0114 | 0.011 |
| Cc1c(O)cc(O)c2c(=O)oc(CO)c(C)c12 [DECARBOXYHYDROXYCITRINONE] | 7.6 | 17.4 |
| C=C[C@]1(C)C=C2C(=O)C(O)=C3[C@@](C)(CO)CC[C@@H](O)[C@]3(C)[C@@]2(O)CC1 [LIBERTELLENONE C] | 29.7 | 68.7 |
| C=C[C@]1(C)C=C2C(=O)C3=C4[C@@](C)(CC[C@@H](O)[C@]4(C)[C@@]2(O)CC1)[C@@H](O)O3 [LIBERTELLENONE E] | 236 | 238 |
| C=C[C@]1(C)C=C2C(=O)C3=C4[C@@](C)(CC[C@@H](O)[C@]4(C)[C@@]2(O)CC1)CO3 [LIBERTELLENONE F] | 64.1 | 97.8 |
| C=C[C@@]1(C)C=C2C(=O)C(O)=C3[C@](C)(C(=O)O)CC[C@@H]4C[C@]34[C@]2(O)C(=O)C1 [MYROCIN A] | 11 | 9.2 |
| C=C[C@]1(C)C=C2[C@@H](O)[C@@H]3OC(=O)[C@@]4(C)CC[C@H]5C[C@]5([C@@H]34)[C@@]2(O)C(=O)C1 [MYROCIN D] | 70.8 | 277 |
